From ChEMBL document CHEMBL1148028, “Design and synthesis of urea and thiourea derivatives and their inhibitory activities on lipopolysaccharide-induced NO production” (Bioorg Med Chem Lett, 2007)
The source made the active and inactive calls. No cut-off for these calls is given here.

What follows are molecules tested on RAW (assay: Inhibition of LPS-induced NO production in RAW 264.7 cells at 0.1 uM after 20 hrs). Details: Mus musculus.
Assay type: functional
For N=C(N)NN [PIMAGEDINE], the inhibition at 0.1 µM was 85%.

These molecules were tested on RAW (assay: Inhibition of LPS-induced NO production in RAW 264.7 cells at 5 uM after 20 hrs). Details: Mus musculus.
Assay type: functional, cell-based
How it was run: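 Cells plated in 10% FBS–DMEM for 24 h, then given 1% FBS medium with LPS (1 µg/mL) plus compound for 20 h. Accumulated nitrite assayed by Griess reaction (10 min, room temp), absorbance 570 nm, quantified by sodium nitrite calibration. Percent inhibition relative to LPS-only control, n = 3.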
O=C(O)CNC(=O)Nc1ccc(OCCn2c3ccccc3c3ccccc32)cc1 gave an inhibition at 5 µM of 43%. CCN(C(N)=O)c1ccc(OCCn2c3ccccc3c3ccccc32)cc1 showed an inhibition at 5 µM of 25%. For CC(C)NC(=O)Nc1ccc(OCCn2c3ccccc3c3ccccc32)cc1, the inhibition at 5 µM was 15%. With O=C(Nc1ccccc1)Nc1ccc(OCCn2c3ccccc3c3ccccc32)cc1 the inhibition at 5 µM was 28%. For NC(=S)N(CC1CC1)c1ccc(OCCn2c3ccccc3c3ccccc32)cc1, the inhibition at 5 µM was 34%. Work on NC(=O)N(CC1CC1)c1ccc(OCCn2c3ccccc3c3ccccc32)cc1 yielded an IC50 of 3120 nM and an inhibition at 5 µM of 61%. For CCNC(=O)Nc1ccc(OCCn2c3ccccc3c3ccccc32)cc1, the inhibition at 5 µM was 30%. CCCNC(=O)Nc1ccc(OCCn2c3ccccc3c3ccccc32)cc1 gave an inhibition at 5 µM of 14%. CCNC(=S)Nc1ccc(OCCn2c3ccccc3c3ccccc32)cc1 gave an IC50 of 901 nM and an inhibition at 5 µM of 90%. With CNC(=S)Nc1ccc(OCCn2c3ccccc3c3ccccc32)cc1 the IC50 was 730 nM and the inhibition at 5 µM was 80%. NC(=O)Nc1ccc(OCCn2c3ccccc3c3ccccc32)cc1 was tested, and the inhibition at 5 µM was 24%. For CCOC(=O)CNC(=O)Nc1ccc(OCCn2c3ccccc3c3ccccc32)cc1, the inhibition at 5 µM was 38%. Molecule CCN(C(N)=S)c1ccc(OCCn2c3ccccc3c3ccccc32)cc1 has an inhibition at 5 µM of 33%. O=C(O)CNC(=S)Nc1ccc(OCCn2c3ccccc3c3ccccc32)cc1 showed an IC50 of 153 nM and an inhibition at 5 µM of 87%. Molecule CN(C(N)=O)c1ccc(OCCn2c3ccccc3c3ccccc32)cc1 has an inhibition at 5 µM of 8%. Molecule NC(=S)Nc1ccc(OCCn2c3ccccc3c3ccccc32)cc1 has an IC50 of 5310 nM and an inhibition at 5 µM of 55%. CCOC(=O)CNC(=S)Nc1ccc(OCCn2c3ccccc3c3ccccc32)cc1 gave an inhibition at 5 µM of 41%.

What follows are molecules tested on RAW (assay: Inhibition of iNOS protein expression in LPS-stimulated mouse RAW 264.7 cells at 10 uM after 20 hrs by Western blot analysis). Details: not given.
Assay type: functional, cell-based
How it was run: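 Cells (1.5 × 10⁶ per 60-mm dish) given LPS (1 µg/mL) with or without compound for 20 h, then lysed. 20 µg lysate protein run on 8% SDS-PAGE, blotted to PVDF, probed for mouse iNOS and actin, ECL detection. iNOS band density normalized to actin; means ± SD of three densitometric analyses.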
In the case of CNC(=S)Nc1ccc(OCCn2c3ccccc3c3ccccc32)cc1, the Activity is reported as “Active”.

Each molecule was assayed on RAW (assay: Inhibition of iNOS mRna expression in LPS-stimulated mouse RAW 264.7 cells at 10 uM after 6 hrs by RT-PCR analysis). Details: not given.
Assay type: functional, cell-based
How it was run: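 Cells (1.8 × 10⁶ per 60-mm dish) stimulated with LPS (1 µg/mL) with or without compound for 6 h, washed twice with PBS. Total RNA extracted with Trizol; iNOS and β-actin mRNA assessed by RT-PCR.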
For CNC(=S)Nc1ccc(OCCn2c3ccccc3c3ccccc32)cc1, the Activity was “Active”.
